Publication PMC2650391 (Molecular cell, 2009)
Where no end group is shown, it is not given here.

What was measured:
[1] = test system: H3K4me3 at Smc4, Egln1, Ext1 promoters; assay: ChIP Realtime-PCR, H3K4me3 levels at target promoters; type: cell-based; conditions: doxorubicin treatment, all samples
[2] = test system: H3K4me peptides / ING4 PHD finger; assay: Biotinylated histone peptide pull-down, Western analysis; type: binding; conditions: individual substitutions, GST-fusion proteins
[3] = test system: Egln1, Ext1 and Smc4 mRNA; assay: mRNA expression Realtime-PCR; type: cell-based; conditions: HT1080; relative to untreated wild-type cells
Summary of the method: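 HT1080 cells stably carrying vector, Flag-ING4 or Flag-ING4D213A, with doxorubicin-induced DNA damage. Transcripts measured by real-time PCR with TaqMan gene expression assays. Values are relative change versus untreated wild-type cells; error bars s.e.m.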

[4] = test system: gene promoters in HT1080 cells; assay: ChIP-chip on whole genome promoter tiling arrays; type: cell-based; conditions: doxorubicin treatment; 292 doxorubicin-induced target promoters
T47D cells = assay: Soft agar assay, anchorage-independent growth; type: cell-based; conditions: colonies scored after 21 days, vs control vector
Summary of the method: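 T47D cells stably carrying pMSCV-ING4, pMSCV-ING4D213A or empty pMSCV; 55,000 cells plated in […] soft agar growth medium over a 1% agar base layer. Medium refreshed every three days; colonies counted at day 21. Four independent experiments, S.E.M.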

[5] = test system: purified polynucleosomes (H3K4me3); assay: Polynucleosome binding, Western analysis; conditions: recombinant proteins
Summary of the method: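 Recombinant ING4 PHD finger proteins, wild type or carrying substitutions in the H3K4me3-binding surface, incubated with purified polynucleosomes. Bound material detected by Western blot with antibodies to the four core histones, H3K4me3 and H3K9me3.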

H3K4me3 = assay: Global H3K4me3 levels, Western analysis of cell lysates; type: cell-based; conditions: demethylase transfection, ± ING4 overexpression
Summary of the method: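 Cells transfected with Rbp2 or Plu-1 demethylase, with or without ING4 overexpression. Whole-cell lysates probed by Western blot for H3K4me3. Four independent experiments, error bars S.E.M.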

HT1080 cells = assay: TUNEL assay of ING4-dependent apoptosis; type: cell-based; conditions: HT1080, 400 ng/ml doxorubicin 20 hours, 48 hours after transfection
Summary of the method: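 HT1080 cells transfected with the plasmids, then given 400 ng/ml doxorubicin for 20 h, assayed 48 h after transfection. Cells fixed in methanol at −20C for 20 min, TUNEL-stained (TMR red) and mounted with DAPI. TUNEL-positive cells counted from images; s.e.m. from 3 independent fields.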

Molecule: COc1cccc2c1C(=O)c1c(O)c3c(c(O)c1C2=O)C[C@@](O)(C(=O)CO)C[C@@H]3O[C@H]1C[C@H](N)[C@H](O)[C@H](C)O1 [doxorubicin]
- H3K4me3 levels at Smc4, Egln1 and Ext1 promoters [1]: modestly induced

Molecule: D213A: ING4PHD with substitution D213A (EPTYCLCHQVSYGEMIGCANPDCSIEWFHFACVGLTTKPRGKWFCPR; cysteine pairing not given here; also: GST fusion, end not given here)
- binding of ING4PHD mutants to H3K4me peptides in pull-down [2]: abrogated binding of the ING4PHD to the H3K4me peptides

Molecule: ING4D213A: ING4 with a point mutation that abrogates H3K4me3 binding
- baseline smc4 expression [3]: inhibits baseline expression
- average occupancy on DNA damage-dependent promoters [4]: largely absent compared to the wild-type protein
- growth in soft agar (T47D cells): failed to inhibit soft agar growth

Molecule: ING4PHD: recombinant ING4 PHD finger, aa 195–241 (EPTYCLCHQVSYGEMIGCDNPDCSIEWFHFACVGLTTKPRGKWFCPR; cysteine pairing not given here; also: GST fusion, end not given here)
- interaction with H3K4me3 in nucleosomes [5]: occurs in the context of nucleosomes

Molecule: PLU-1: H3K4me3-demethylase
- total H3K4me3 levels (H3K4me3): decreased total H3K4me3 levels
- ING4-dependent apoptosis (HT1080 cells): abrogated ING4-dependent apoptosis

Molecule: RBP2: H3K4me3-demethylase
- total H3K4me3 levels (H3K4me3): decreased total H3K4me3 levels
- ING4-dependent apoptosis (HT1080 cells): abrogated ING4-dependent apoptosis

Molecule: W221A: ING4PHD with substitution W221A (EPTYCLCHQVSYGEMIGCDNPDCSIEAFHFACVGLTTKPRGKWFCPR; cysteine pairing not given here; also: GST fusion, end not given here)
- binding of ING4PHD mutants to H3K4me peptides in pull-down [2]: abrogated binding of the ING4PHD to the H3K4me peptides

Molecule: Y198A: ING4PHD with substitution Y198A (EPTACLCHQVSYGEMIGCDNPDCSIEWFHFACVGLTTKPRGKWFCPR; cysteine pairing not given here; also: GST fusion, end not given here)
- binding of ING4PHD mutants to H3K4me peptides in pull-down [2]: abrogated binding of the ING4PHD to the H3K4me peptides
